ChEMBL document CHEMBL1136332, “Structure-activity relationship of triaryl propionic acid analogues on the human EP3 prostanoid receptor” (Bioorg Med Chem Lett, 2003)

What was measured:
[1] = biological target: Prostaglandin E2 receptor EP2 subtype (Homo sapiens, UniProt P43116); experiment: Affinity at human Prostanoid EP2 receptor in the human embryonic kidney (HEK) 293 cell line.; format: cell-based, HEK293
[2] = biological target: T1, Prostaglandin E2 receptor EP3 subtype (Homo sapiens, UniProt P43115); experiment: Affinity at human Prostanoid EP3 receptor in the human embryonic kidney (HEK) 293 cell line.; format: cell-based, HEK293
T1 sequence (P43115 whole entry): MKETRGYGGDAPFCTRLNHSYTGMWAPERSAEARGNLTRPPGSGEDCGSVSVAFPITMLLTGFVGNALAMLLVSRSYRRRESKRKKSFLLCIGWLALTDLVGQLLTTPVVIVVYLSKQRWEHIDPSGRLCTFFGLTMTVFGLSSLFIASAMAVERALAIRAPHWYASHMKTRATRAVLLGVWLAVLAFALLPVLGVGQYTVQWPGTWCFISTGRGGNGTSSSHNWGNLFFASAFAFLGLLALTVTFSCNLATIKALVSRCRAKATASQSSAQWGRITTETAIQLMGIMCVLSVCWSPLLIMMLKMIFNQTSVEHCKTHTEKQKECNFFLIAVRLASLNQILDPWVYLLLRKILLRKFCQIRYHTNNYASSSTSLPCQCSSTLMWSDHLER

[3] = biological target: T2, Prostaglandin E2 receptor EP1 subtype (Homo sapiens, UniProt P34995); experiment: Affinity at human Prostanoid EP1 receptor in the human embryonic kidney (HEK) 293 cell line.; format: cell-based, HEK293
T2 sequence (P34995 whole entry): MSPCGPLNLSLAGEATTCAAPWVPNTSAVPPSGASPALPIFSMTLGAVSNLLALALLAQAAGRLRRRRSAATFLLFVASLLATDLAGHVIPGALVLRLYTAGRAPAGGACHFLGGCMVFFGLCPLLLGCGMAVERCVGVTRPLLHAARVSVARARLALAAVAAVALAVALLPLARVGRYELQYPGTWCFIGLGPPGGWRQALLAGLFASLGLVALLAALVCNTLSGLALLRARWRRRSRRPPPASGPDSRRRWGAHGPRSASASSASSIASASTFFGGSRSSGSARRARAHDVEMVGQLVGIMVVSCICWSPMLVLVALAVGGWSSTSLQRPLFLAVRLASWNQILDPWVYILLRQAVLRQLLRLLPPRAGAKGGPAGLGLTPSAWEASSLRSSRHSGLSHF

[4] = biological target: Prostaglandin E2 receptor EP4 subtype (Homo sapiens, UniProt P35408); experiment: Affinity at human Prostanoid EP4 receptor in the human embryonic kidney (HEK) 293 cell line.; format: cell-based, HEK293
Sequence of Prostaglandin E2 receptor EP4 subtype (P35408 whole entry): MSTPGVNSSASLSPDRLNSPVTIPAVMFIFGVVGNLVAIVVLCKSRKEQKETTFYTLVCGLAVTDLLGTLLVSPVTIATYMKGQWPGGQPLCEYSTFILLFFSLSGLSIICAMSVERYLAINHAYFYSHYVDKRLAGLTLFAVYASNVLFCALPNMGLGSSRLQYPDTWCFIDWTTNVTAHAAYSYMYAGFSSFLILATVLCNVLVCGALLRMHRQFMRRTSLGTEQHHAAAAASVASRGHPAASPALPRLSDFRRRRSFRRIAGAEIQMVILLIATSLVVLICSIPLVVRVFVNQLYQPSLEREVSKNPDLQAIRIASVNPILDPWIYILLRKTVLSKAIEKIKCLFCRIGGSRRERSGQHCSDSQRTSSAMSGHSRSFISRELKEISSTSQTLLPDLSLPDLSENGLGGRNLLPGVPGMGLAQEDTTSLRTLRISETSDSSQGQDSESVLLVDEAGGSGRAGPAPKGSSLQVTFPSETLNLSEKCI

[5] = biological target: T3, Prostaglandin E2 receptor EP3 subtype (Homo sapiens) (UniProt P43115); experiment: Ability to inhibit the binding of human Prostanoid EP3 receptor to PGE-2 using EP3 functional assay
T3 sequence (whole entry): T1 sequence (P43115 whole entry)
Summary of the method: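 HEL 92.1.7 human erythroleukemia cells, which endogenously express EP3, at 2×10⁵ cells per incubation in HBSS with RO-20174 and forskolin. Antagonist (0–3×10⁻⁶ M, 0.5% DMSO final) preincubated 10 min at 37 °C. Sulprostone (0–3×10⁻⁵ M) was then added as agonist for 10 min at 37 °C. The reaction was stopped by 3 min boiling, and cAMP was read by SPA.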

[6] = biological target: Prostaglandin F2-alpha receptor (Homo sapiens, UniProt P43088); experiment: Ability to inhibit the binding of human FP receptor to PGD-2
Sequence of Prostaglandin F2-alpha receptor (P43088 whole entry): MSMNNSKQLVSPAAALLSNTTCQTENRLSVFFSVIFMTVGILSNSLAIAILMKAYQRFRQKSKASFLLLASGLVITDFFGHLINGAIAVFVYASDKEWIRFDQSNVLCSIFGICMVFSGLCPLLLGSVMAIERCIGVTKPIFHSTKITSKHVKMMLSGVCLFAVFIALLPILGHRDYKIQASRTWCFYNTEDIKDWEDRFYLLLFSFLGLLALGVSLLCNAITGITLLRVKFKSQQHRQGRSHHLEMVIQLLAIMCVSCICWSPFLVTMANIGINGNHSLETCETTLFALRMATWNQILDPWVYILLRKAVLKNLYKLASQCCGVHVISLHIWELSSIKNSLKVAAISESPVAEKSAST

Prostacyclin receptor = Prostacyclin receptor (Homo sapiens, UniProt P43119); experiment: Ability to inhibit the binding of human IP receptor to Prostaglandin I2 receptor
Sequence of Prostacyclin receptor (P43119 whole entry): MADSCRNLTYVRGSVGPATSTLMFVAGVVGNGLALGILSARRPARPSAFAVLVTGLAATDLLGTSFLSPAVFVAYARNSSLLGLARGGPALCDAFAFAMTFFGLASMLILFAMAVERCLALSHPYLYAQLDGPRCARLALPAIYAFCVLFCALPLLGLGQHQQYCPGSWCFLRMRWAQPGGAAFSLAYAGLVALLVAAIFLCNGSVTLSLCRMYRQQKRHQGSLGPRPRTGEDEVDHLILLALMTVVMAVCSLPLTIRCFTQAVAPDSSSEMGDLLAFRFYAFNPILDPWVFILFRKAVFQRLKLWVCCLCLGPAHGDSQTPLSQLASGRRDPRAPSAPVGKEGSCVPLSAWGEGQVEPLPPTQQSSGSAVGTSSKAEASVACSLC

Thromboxane A2 receptor = biological target: T4, Thromboxane A2 receptor (Homo sapiens, UniProt P21731); experiment: Ability to inhibit the binding of human Thromboxane A2 receptor to TXA2
T4 sequence (P21731 whole entry): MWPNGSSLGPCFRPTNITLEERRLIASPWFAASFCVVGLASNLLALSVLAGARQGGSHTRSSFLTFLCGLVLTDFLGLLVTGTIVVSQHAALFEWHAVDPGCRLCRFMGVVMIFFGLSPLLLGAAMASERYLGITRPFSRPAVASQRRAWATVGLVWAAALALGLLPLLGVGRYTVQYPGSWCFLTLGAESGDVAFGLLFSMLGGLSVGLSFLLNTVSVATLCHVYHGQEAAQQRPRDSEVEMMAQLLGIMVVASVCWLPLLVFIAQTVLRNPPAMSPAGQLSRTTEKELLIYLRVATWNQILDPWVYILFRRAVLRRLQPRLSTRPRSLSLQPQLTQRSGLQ

[7] = biological target: Prostaglandin D2 receptor DP (human) (UniProt Q13258); experiment: Ability to inhibit the binding of human DP receptor to PGD-2
Sequence of Prostaglandin D2 receptor DP (human) (Q13258 whole entry, looked up): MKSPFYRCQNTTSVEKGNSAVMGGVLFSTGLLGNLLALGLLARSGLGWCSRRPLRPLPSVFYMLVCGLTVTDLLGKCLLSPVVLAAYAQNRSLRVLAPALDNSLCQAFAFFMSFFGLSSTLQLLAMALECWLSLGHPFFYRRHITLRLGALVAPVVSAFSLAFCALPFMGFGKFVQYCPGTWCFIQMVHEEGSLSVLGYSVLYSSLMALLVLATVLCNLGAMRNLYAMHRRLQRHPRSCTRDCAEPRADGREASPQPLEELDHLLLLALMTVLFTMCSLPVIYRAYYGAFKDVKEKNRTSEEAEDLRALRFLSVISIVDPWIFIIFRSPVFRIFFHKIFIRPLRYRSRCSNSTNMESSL

Sequence of Prostaglandin E2 receptor EP2 subtype (P43116 whole entry): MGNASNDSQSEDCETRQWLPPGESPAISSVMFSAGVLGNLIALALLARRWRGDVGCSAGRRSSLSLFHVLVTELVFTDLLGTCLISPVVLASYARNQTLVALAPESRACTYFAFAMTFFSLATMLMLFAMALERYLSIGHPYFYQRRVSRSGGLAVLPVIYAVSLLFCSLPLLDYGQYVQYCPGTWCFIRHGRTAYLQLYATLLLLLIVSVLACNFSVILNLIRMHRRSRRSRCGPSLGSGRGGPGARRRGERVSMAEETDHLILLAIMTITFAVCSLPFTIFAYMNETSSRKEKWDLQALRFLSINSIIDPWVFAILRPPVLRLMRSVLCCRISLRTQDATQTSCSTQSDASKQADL

Ki [1]	Ki [2]	Ki [3]	Ki [4]	Kb [5]	Ki [6]	Ki (Prostacyclin receptor)	Ki (Thromboxane A2 receptor)	Ki [7]	Structure (SMILES)
1600 nM	16 nM	2600 nM	1700 nM						O=C(CCc1ccccc1-c1cccc(-c2ccccc2OCc2ccccc2)c1)NS(=O)(=O)c1cccs1
2500 nM	52 nM	85000 nM	460 nM						O=C(O)CNc1ccccc1-c1csc(-c2ccccc2OCc2ccccc2)c1
7500 nM	1600 nM	10000 nM	> 10000 nM						O=C(O)/C=C/c1ccccc1-c1ccc(Cl)c(Cl)c1
8100 nM	750 nM	34000 nM	6000 nM						O=C(O)CCc1ccccc1-c1cccc(-c2ccccc2)c1
4600 nM	21 nM	1100 nM	1100 nM						O=C(O)CCc1ccccc1-c1cccc(-c2ccccc2OCc2c(Cl)cccc2Cl)c1
830 nM	84 nM	72000 nM	1700 nM						O=C(O)/C=C/c1ccccc1-c1cccc(-c2ccccc2OCc2ccccc2)c1
10000 nM		8100 nM							O=C(/C=C/c1ccccc1-c1ccc(Cl)c(Cl)c1)NS(=O)(=O)c1cccs1
8100 nM	7 nM	12000 nM	1900 nM						Cc1cccc(/C=C/Cc2ccccc2/C=C/C(=O)O)c1OCc1ccccc1

The next lines start with the compound.

Structure (SMILES)	Ki [1]	Ki [2]	Ki [3]	Ki [4]	Kb [5]	Ki [6]	Ki (Prostacyclin receptor)	Ki (Thromboxane A2 receptor)	Ki [7]
O=C(O)C1CC1c1ccccc1-c1csc(-c2ccccc2OCc2ccccc2)c1 (configuration not stated)	2300 nM	3 nM	48000 nM	300 nM	5.8 nM	22000 nM	710 nM	400 nM	120 nM
O=C(O)CCc1ccccc1-c1csc(-c2ccccc2OCc2ccccc2)c1	2500 nM	23 nM	17800 nM	650 nM					
CC(Cc1ccccc1-c1cccc(-c2ccccc2OCc2ccccc2)c1)C(=O)O (configuration not stated)	3600 nM	820 nM	8300 nM	1200 nM					
O=C(O)CCc1ccccc1-c1ccc(-c2ccccc2OCc2ccccc2)s1	4100 nM	520 nM	27000 nM	1100 nM					
CC(CC(=O)O)c1ccccc1-c1csc(-c2ccccc2OCc2ccccc2)c1 (configuration not stated)	4600 nM	35 nM	35000 nM	1100 nM					
O=C(O)c1ccc(CCCc2ccccc2OCc2ccccc2)cc1	150 nM	2300 nM	230 nM	440 nM					
O=C(O)CCCc1ccccc1-c1cccc(-c2ccccc2OCc2ccccc2)c1	3500 nM	590 nM	11900 nM	2000 nM					
O=C(O)CCc1ccccc1-c1cccc(-c2ccccc2OCc2ccccc2)c1	3700 nM	55 nM	8300 nM	1800 nM					
O=C(O)Cc1ccccc1-c1cccc(-c2ccccc2OCc2ccccc2)c1	3600 nM	1700 nM	9300 nM	1100 nM					
O=C(O)CCc1ccccc1-c1cc(-c2ccccc2OCc2ccccc2)cs1	2900 nM	27 nM	17500 nM	760 nM					
O=C(O)CCc1ccccc1-c1cccc(-c2ccccc2COc2ccccc2)c1	2900 nM	89 nM	9500 nM	1000 nM					
O=C(O)CCc1ccccc1-c1cccc(-c2ccc(OCc3ccccc3)cc2)c1	> 97000 nM	1500 nM	> 97000 nM	21000 nM					
CC(Cc1ccccc1-c1csc(-c2ccccc2OCc2ccccc2)c1)C(=O)O (configuration not stated)	5500 nM	460 nM	13000 nM	980 nM					
